Here are results for 6 compounds from ChEMBL document CHEMBL1806444, “Synthesis of new chalcone derivatives bearing 2,4-thiazolidinedione and benzoic acid moieties as potential anti-bacterial agents” (2011).

≈ marks a conversion by molar mass, not a printed value. Bounds are passed on as bounds.

Common to all, as to assay type: functional
Assay [1] deals with Staphylococcus aureus. The assay is described as follows: Antibacterial activity against 10^5 CFU/mL Staphylococcus aureus KCTC 503 assessed as inhibition of bacterial growth after 24 hrs by microtiter enzyme-linked immunosorbent assay. The note with it: KCTC 503, 24 h.
For assay [2], the system named is Staphylococcus aureus. In words: Antibacterial activity against 10^5 CFU/mL quinolone-resistant Staphylococcus aureus CCARM 3505 assessed as inhibition of bacterial growth after 24 hrs by microtiter enzyme-linked immunosorbent assay. The note with it: CCARM 3505, 24 h. In outline: (§1)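 Broth microdilution MIC. Bacteria grown to mid-log phase in Mueller-Hinton broth, diluted 1000-fold, and inoculated at 10⁵ CFU/mL in MHB, 0.2 mL/well in 96-well plates. Compounds dissolved in DMSO, final DMSO not exceeding 0.05%, in serial dilutions. Oxacillin and norfloxacin served as positive controls. MIC is the lowest concentration giving complete growth inhibition after 24 h at 37 °C.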

Assay [3] relates to Staphylococcus aureus. In words: Antibacterial activity against 10^5 CFU/mL methicillin-resistant Staphylococcus aureus CCARM 3506 assessed as inhibition of bacterial growth after 24 hrs by microtiter enzyme-linked immunosorbent assay. The note with it: CCARM 3506, 24 h. Summed up: as §1
The subject of assay [4] is Escherichia coli. In words: Antibacterial activity against 10^5 CFU/mL Escherichia coli 1682 assessed as inhibition of bacterial growth after 24 hrs by microtiter enzyme-linked immunosorbent assay. The note with it: Escherichia coli, 1682, 24 h.
For assay [5], the system named is Staphylococcus aureus. In words: Antibacterial activity against 10^5 CFU/mL Staphylococcus aureus RN4220 assessed as inhibition of bacterial growth after 24 hrs by microtiter enzyme-linked immunosorbent assay. The conditions noted are these: RN4220, 24 h.
The subject of assay [6] is Staphylococcus aureus. The assay is described as follows: Antibacterial activity against 10^5 CFU/mL quinolone-resistant Staphylococcus aureus CCARM 3519 assessed as inhibition of bacterial growth after 24 hrs by microtiter enzyme-linked immunosorbent assay. The conditions noted are these: CCARM 3519, 24 h. In outline:
as §1

For assay [7], the system named is Escherichia coli. The assay is described as follows: Antibacterial activity against 10^5 CFU/mL Escherichia coli 1356 assessed as inhibition of bacterial growth after 24 hrs by microtiter enzyme-linked immunosorbent assay. The conditions noted are these: Escherichia coli, 1356, 24 h.
The test system of assay [8] is Staphylococcus aureus. The assay is described as follows: Antibacterial activity against 10^5 CFU/mL methicillin-resistant Staphylococcus aureus CCARM 3167 assessed as inhibition of bacterial growth after 24 hrs by microtiter enzyme-linked immunosorbent assay. The conditions noted are these: CCARM 3167, 24 h. Summed up: as §1
For assay [9], the system named is Staphylococcus aureus. The assay is described as follows: Ratio of Norfloxacin MIC to compound MIC for methicillin-resistant Staphylococcus aureus CCARM 3506.
For assay [10], the system named is Staphylococcus aureus. The assay is described as follows: Ratio of oxacillin MIC to compound MIC for methicillin-resistant Staphylococcus aureus CCARM 3167.
In assay [11] the test system is Staphylococcus aureus. In words: Ratio of Norfloxacin MIC to compound MIC for methicillin-resistant Staphylococcus aureus CCARM 3167.
The test system of assay [12] is Staphylococcus aureus. The assay is described as follows: Ratio of oxacillin MIC to compound MIC for methicillin-resistant Staphylococcus aureus CCARM 3506.

Consider `O=C(O)c1ccc(CN2C(=O)S/C(=C\c3ccc(/C=C/C(=O)c4ccccc4Br)cc3)C2=O)cc1`, for which the MIC with Staphylococcus aureus [1] was 4 µg/mL (≈ 7.29 µM); with Staphylococcus aureus [2] it was 2 µg/mL (≈ 3.65 µM); in the assay on Staphylococcus aureus [3], 1 µg/mL (≈ 1.82 µM); with Escherichia coli [4], greater than 64 µg/mL; in the assay on Staphylococcus aureus [5], 2 µg/mL (≈ 3.65 µM); in the assay with Staphylococcus aureus [6], 2 µg/mL (≈ 3.65 µM). In addition, the figures for the MIC in the assay with Escherichia coli [7] and in the assay on Staphylococcus aureus [8] were greater than 64 µg/mL and 1 µg/mL (≈ 1.82 µM), respectively.

In the case of `COc1ccccc1C(=O)/C=C/c1ccc(/C=C2\SC(=O)N(Cc3ccc(C(=O)O)cc3)C2=O)cc1`, the MIC with Staphylococcus aureus [1] was 4 µg/mL (≈ 8.01 µM); in the assay on Staphylococcus aureus [2], 4 µg/mL (≈ 8.01 µM); in the assay with Staphylococcus aureus [3] it was 2 µg/mL (≈ 4 µM); in the assay on Escherichia coli [4], greater than 64 µg/mL; with Staphylococcus aureus [5], 2 µg/mL (≈ 4 µM); in the assay on Staphylococcus aureus [6], 2 µg/mL (≈ 4 µM). The results for the MIC in the assay on Escherichia coli [7] and with Staphylococcus aureus [8] were greater than 64 µg/mL and 2 µg/mL (≈ 4 µM), respectively.

`O=C(O)c1ccc(CN2C(=O)S/C(=C\c3ccc(/C=C/C(=O)c4cccc(O)c4)cc3)C2=O)cc1`: the MIC was 4 µg/mL (≈ 8.24 µM) in the assay on Staphylococcus aureus [1]; 2 µg/mL (≈ 4.12 µM) in the assay with Staphylococcus aureus [2]; 1 µg/mL (≈ 2.06 µM) in the assay on Staphylococcus aureus [3]; greater than 64 µg/mL in the assay with Escherichia coli [4]; 2 µg/mL (≈ 4.12 µM) in the assay with Staphylococcus aureus [5]; 2 µg/mL (≈ 4.12 µM) in the assay on Staphylococcus aureus [6]. The figures for the MIC in the assay on Escherichia coli [7] and in the assay with Staphylococcus aureus [8] were greater than 64 µg/mL and 1 µg/mL (≈ 2.06 µM), respectively.

For `O=C(O)c1ccc(CN2C(=O)S/C(=C\c3ccc(/C=C/C(=O)c4ccccc4)cc3)C2=O)cc1`, the MIC with Staphylococcus aureus [1] was 2 µg/mL (≈ 4.26 µM); in the assay on Staphylococcus aureus [2], 2 µg/mL (≈ 4.26 µM); with Staphylococcus aureus [3], 0.5 µg/mL (≈ 1.06 µM); with Escherichia coli [4], greater than 64 µg/mL; with Staphylococcus aureus [5] it was 1 µg/mL (≈ 2.13 µM); with Staphylococcus aureus [6] it was 2 µg/mL (≈ 4.26 µM). The minimum inhibitory concentration (MIC) was greater than 64 µg/mL in the assay on Escherichia coli [7] and 1 µg/mL (≈ 2.13 µM) in the assay with Staphylococcus aureus [8]. For the same compound, the Ratio was 8 in the assay on Staphylococcus aureus [9], 64 with Staphylococcus aureus [10], 8 in the assay with Staphylococcus aureus [11] and 64 with Staphylococcus aureus [12].

Consider `CCn1cc(C(=O)O)c(=O)c2cc(F)c(N3CCNCC3)cc21` [NORFLOXACIN], for which the MIC was 2 µg/mL (≈ 6.26 µM) in the assay with Staphylococcus aureus [1]; greater than 64 µg/mL with Staphylococcus aureus [2]; 4 µg/mL (≈ 12.5 µM) in the assay on Staphylococcus aureus [3]; 16 µg/mL (≈ 50.1 µM) in the assay on Escherichia coli [4]; 2 µg/mL (≈ 6.26 µM) with Staphylococcus aureus [5]; greater than 64 µg/mL with Staphylococcus aureus [6]. Besides, the MIC in the assay with Escherichia coli [7] turned out to be 16 µg/mL (≈ 50.1 µM); in the assay with Staphylococcus aureus [8], 8 µg/mL (≈ 25.1 µM).

For `Cc1onc(-c2ccccc2)c1C(=O)N[C@@H]1C(=O)N2[C@@H]1SC(C)(C)[C@@H]2C(=O)O` [OXACILLIN], the MIC with Staphylococcus aureus [1] was 1 µg/mL (≈ 2.49 µM); in the assay with Staphylococcus aureus [2] it was 1 µg/mL (≈ 2.49 µM); in the assay on Staphylococcus aureus [3] it was greater than 64 µg/mL; in the assay on Escherichia coli [4] it was greater than 64 µg/mL; in the assay on Staphylococcus aureus [5], 1 µg/mL (≈ 2.49 µM); in the assay with Staphylococcus aureus [6] it was 1 µg/mL (≈ 2.49 µM). Besides, the MIC with Escherichia coli [7] and in the assay on Staphylococcus aureus [8] was greater than 64 µg/mL throughout.

For orientation: MIC means the lowest concentration that inhibits growth of the organism.
